Measured values from different studies.
Lines come from different studies, so protocols differ.
BTK: Tyrosine-protein kinase BTK (BTK, Homo sapiens, UniProt Q06187)
BTK R28H: Tyrosine-protein kinase BTK (BTK, Homo sapiens, UniProt Q06187, R28H)

| SMILES | target | assay | setting | quantity | result |
| --- | --- | --- | --- | --- | --- |
| FC(F)(F)c1ccc2c(c1)nc(-c1cccnc1)n2C1CC1 | BTK | cell-free assay, competition with immobilised ligand | 1 µM | remaining binding | 93% |
| Nc1ncnc2occ(-c3ccc(NC(=O)Nc4cc(C(F)(F)F)ccc4F)cc3)c12 | BTK | cell-free assay | 20 µM | remaining signal | 26% |
| Nc1nc(Nc2ccccc2)sc1C(=O)c1c(F)cccc1F | BTK | enzyme activity, inhibitor | 10 µM | remaining activity | 68% |
| CS(=O)(=O)N1CCCC(NC(=O)[C@H](CCC2CCCCC2)NC(=O)c2ccc(CNC(=O)c3cnc4ccccn34)cc2)C1 (some centres unmarked) | BTK | cell-free assay, competition with immobilised ligand | 0.1 µM | remaining binding | 100% |
| CC(C)(C=C(C#N)C(=O)N1CCC[C@H]1Cn1nc(-c2ccc(Oc3ccccc3)cc2F)c2c(N)ncnc21)N1CCOCC1 | BTK | enzyme activity, inhibitor |  | KI (inactivation) | 14 nM |
| CNC(=O)c1ccc(Nc2ncc(C(F)(F)F)c(NCc3nccnc3N(C)S(C)(=O)=O)n2)cc1 | BTK | cell-free assay, competition with immobilised ligand | 0.1 µM | remaining binding | 83% |
| Cc1ccc(NC(=O)c2ccc(C)c(C(F)(F)F)c2)cc1C#Cc1nn(C2CCC(O)CC2)c2ncnc(N)c12 (centres unmarked) | BTK R28H | cell-free assay | 10 µM | remaining signal | 71% |
| O=C(NCCCC1CCCCC1)c1ccc(CNC(=O)c2cnn(-c3ccccc3)c2C(F)(F)F)cc1 | BTK | cell-free assay, competition with immobilised ligand | 0.1 µM | remaining binding | 100% |
| Cc1cc(NC(=O)c2cccc3cc(-c4cccc5[nH]nc(N)c45)ccc23)ccc1F | BTK R28H | enzyme activity, inhibitor | 0.1 µM | activity vs control | 84% |
| O=C1Nc2ccc(Cl)cc2C1=Cc1cc(Cl)c(O)c(Cl)c1 | BTK | cell-free assay | 0.5 µM | remaining signal | 92.1% |
| Cc1sc(C(=O)NC2COC2)cc1-n1cc(NC(=O)Nc2c(F)cccc2Cl)cn1 | BTK | enzyme activity, inhibitor | 10 µM | remaining activity | 87.6% |
| FC(F)c1nc2ccccc2n1-c1nc(N2CCOCC2)nc(N2CCOCC2)n1 | BTK | enzyme activity, inhibitor | 10 µM | remaining activity | 98% |
| O=C(Nc1cnn(-c2csc(C(=O)NC3COC3)c2)c1)Nc1ccccc1Cl | BTK | enzyme activity, inhibitor | 5 µM | remaining activity | 92.6% |
| CCC(=O)N[C@H]1CC[C@@H](C(=O)N(C)c2ccc(-c3nc4ccccc4o3)cc2)C1 | BTK | cell-free assay, competition with immobilised ligand | 1 µM | remaining binding | 77% |
| COc1cc2c(N3CCN(C(=O)Nc4ccc(OC(C)C)cc4)CC3)ncnc2cc1OCCCN1CCCCC1 | BTK | cell-free assay | 0.5 µM | remaining signal | 102% |
| COc1ccc(F)cc1C(=O)NCc1ccc(-c2nn([C@@H](C)C(F)(F)F)c(N)c2C(N)=O)cc1 | BTK | binding, SPR |  | kon | 82000 M⁻¹ s⁻¹ |
| CC(C)(O)[C@H]1CC[C@H](Nc2ccc3ncc(-c4cccc(C(F)(F)F)c4)n3n2)CC1 | BTK | enzyme activity, inhibitor | 1 µM | remaining activity | 88% |
| Cc1noc([C@H]2C[C@@H](c3ccc(C(F)(F)F)cc3)CN(C(=O)N3CCS(=O)(=O)C3)C2)n1 | BTK | cell-free assay, competition with immobilised ligand | 1 µM | remaining binding | 96% |
| C=CC(=O)N1CCC[C@@H]1Cn1nc(-c2ccc(Oc3ccccc3)cc2F)c2c(N)ncnc21 | BTK | enzyme activity, inhibitor |  | kinact/KI | 1.9e+06 M⁻¹ s⁻¹ |
| COc1ccc2c(c1)O[C@@H](c1ccc(OC)c(OC)c1)C[C@H]2NC(=O)C1(c2ccc3c(c2)OC(F)(F)O3)CC1 | BTK | cell-free assay, competition with immobilised ligand | 1 µM | remaining binding | 81% |
| CC(C)(C)c1nc2c(s1)c1nc(N)ncc1c1ccc(NS(=O)(=O)c3c(F)cccc3F)c(F)c12 | BTK | enzyme activity, inhibitor, radiometric | 1 µM | remaining activity | 75% |
| CNCc1ccccc1-c1csc([C@H](C)Nc2nc(C)nc3cc(OC)c(OC)cc23)c1 | BTK | cell-free assay, competition with immobilised ligand | 1 µM | remaining binding | 89% |
| Oc1cccc(-c2nc(N3CCOCC3)c3oc4ncccc4c3n2)c1 | BTK | cell-free assay | 0.5 µM | remaining signal | 95.2% |
| COc1cc(Nc2cnc(C#N)c(O[C@H](C)CN(C)C)n2)ncc1-c1cnn(C)c1 | BTK | enzyme activity, inhibitor, radiometric | 1 µM | remaining activity | 88% |
| CC(C)(C)C(=O)c1sc(NC2CCCCC2)nc1N | BTK | enzyme activity, inhibitor | 10 µM | remaining activity | 79% |
| Cc1cnc(NC2CCOCC2)nc1-n1cnc(C(=O)NC(CN)c2cc(F)cc(Cl)c2)c1 (centres unmarked) | BTK | enzyme activity, inhibitor, radiometric | 1 µM | remaining activity | 102% |
